Experimental findings from ChEMBL document CHEMBL1828566, “Synthesis of 4β-triazole-podophyllotoxin derivatives by azide-alkyne cycloaddition and biological evaluation as potential antitumor agents” (Eur J Med Chem, 2011) are described below.

Experiment [1] concerns HeLa. Briefly: Cytotoxicity against human HeLa cells after 2 days by MTT assay. The format is functional, cell-based. As to conditions: 48 h. The method, boiled down:
(§1)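 Exponentially growing cells were seeded in 96-well plates, precultured 1 day, exposed to test compounds over a range of concentrations, then incubated 2 more days.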
In general terms: Formazan colour is commonly taken as a measure of viable cells.

Experiment [2] concerns K562. Briefly: Cytotoxicity against human K562 cells after 2 days by MTT assay. The format is functional, cell-based. The settings on record: K562, 48 h. Summed up:
as §1

A short description of experiment [3]: Cytotoxicity against human K562/A02 cells after 2 days by MTT assay. The format is functional, cell-based. The settings on record: K562/A02, 48 h. The method, boiled down: as §1
Experiment [4] has as its system HeLa. As to the kind of experiment: Selectivity index, ratio of IC50 for VP-16 to compound for human HeLa cells after 2 days by MTT assay. The format is functional.
In experiment [5] the test system is K562. As to the kind of experiment: Selectivity index, ratio of IC50 for VP-16 to compound for human K562 cells after 2 days by MTT assay. The format is functional.
Experiment [6] can be described thus: Selectivity index, ratio of IC50 for VP-16 to compound for human K562/A02 cells after 2 days by MTT assay. The format is functional.

SMILES strings stand for the structures. Structures can show the parent of a compound that is named as a salt.

The term IC50 denotes the concentration that inhibits the measured activity by half. A low value points to greater potency in that assay. Take `COC(=O)c1cn([C@@H]2c3cc4c(cc3[C@@H](c3cc(OC)c(OC)c(OC)c3)[C@H]3C(=O)OC[C@@H]32)OCO4)nn1`: the IC50 in experiment [1] is 1.12 µM; in experiment [2], 4.15 µM; in experiment [3], 2.07 µM.
In the case of `COc1cc([C@@H]2c3cc4c(cc3[C@@H](n3cc(C(=O)O)nn3)[C@H]3COC(=O)[C@H]23)OCO4)cc(OC)c1OC`, the half-inhibitory concentration (IC50) in experiment [1] is above 10 µM; in experiment [2], 5.4 µM; in experiment [3] it was 8.87 µM.
On to `COc1cc([C@@H]2c3cc4c(cc3[C@@H](n3cc(CCC(=O)O)nn3)[C@H]3COC(=O)[C@H]23)OCO4)cc(OC)c1OC`, for which the 50% inhibitory concentration (IC50) in experiment [1], in experiment [2] and in experiment [3] was above 10 µM in each case.
For `COc1cc([C@@H]2c3cc4c(cc3[C@@H](n3cc(-c5cccnc5)nn3)[C@H]3COC(=O)[C@H]23)OCO4)cc(OC)c1OC`, the IC50 in experiment [1] is 35.3 µM; in experiment [2], above 10 µM; in experiment [3], above 10 µM.
Turning to `COc1cc([C@@H]2c3cc4c(cc3[C@@H](n3cc(CNc5ccc(C)cc5)nn3)[C@H]3COC(=O)[C@H]23)OCO4)cc(OC)c1OC`, the results for the IC50 in experiment [1], in experiment [2] and in experiment [3] were 0.845 µM, 0.47 µM and 0.52 µM, respectively.
As for `COc1cc([C@@H]2c3cc4c(cc3[C@@H](n3cc(C(=O)Nc5ccccc5Cl)nn3)[C@H]3COC(=O)[C@H]23)OCO4)cc(OC)c1OC`, the values for the IC50 in experiment [1], in experiment [2] and in experiment [3] were 0.082 µM, 0.053 µM and 0.059 µM, respectively. Also, the “Ratio IC50” value in experiment [4], in experiment [5] and in experiment [6] was above 40 each time.
`COc1cc([C@@H]2c3cc4c(cc3[C@@H](n3cc(CN(C)C)nn3)[C@H]3COC(=O)[C@H]23)OCO4)cc(OC)c1OC`: the IC50 in experiment [1], in experiment [2] and in experiment [3] was above 10 µM throughout.
Turning to `CCN(CC)C(=O)c1cn([C@@H]2c3cc4c(cc3[C@@H](c3cc(OC)c(OC)c(OC)c3)[C@H]3C(=O)OC[C@@H]32)OCO4)nn1`, the IC50 in experiment [1], in experiment [2] and in experiment [3] was above 10 µM in each case.
For the molecule `COC(=O)c1cnnn1[C@@H]1c2cc3c(cc2[C@@H](c2cc(OC)c(OC)c(OC)c2)[C@H]2C(=O)OC[C@@H]21)OCO3`, the IC50 in experiment [1] turned out to be 0.42 µM; in experiment [2], 0.4 µM; in experiment [3] it was 0.6 µM.
Regarding `COc1cc([C@@H]2c3cc4c(cc3[C@@H](n3nncc3-c3cccnc3)[C@H]3COC(=O)[C@H]23)OCO4)cc(OC)c1OC`, the IC50 in experiment [1] stood at 1.46 µM; in experiment [2] it was 0.39 µM; in experiment [3] it was 1.23 µM.
In the same order, the values of `COc1cc([C@@H]2c3cc4c(cc3[C@@H](n3cc(C(=O)Nc5ccc(C)cc5)nn3)[C@H]3COC(=O)[C@H]23)OCO4)cc(OC)c1OC` are above 100 µM, above 100 µM and above 100 µM.
In the same order, the values of `COc1cc([C@@H]2c3cc4c(cc3[C@@H](n3nncc3C(=O)Nc3ccc(C)cc3)[C@H]3COC(=O)[C@H]23)OCO4)cc(OC)c1OC` are above 10 µM, 5.1 µM and 19.8 µM.
In the same order, the values of `CCOC(=O)c1cn([C@@H]2c3cc4c(cc3[C@@H](c3cc(OC)c(OC)c(OC)c3)[C@H]3C(=O)OC[C@@H]32)OCO4)nn1` are 3.53 µM, 4.25 µM and 2.21 µM.
With `CCOC(=O)c1cnnn1[C@@H]1c2cc3c(cc2[C@@H](c2cc(OC)c(OC)c(OC)c2)[C@H]2C(=O)OC[C@@H]21)OCO3`, the IC50 stood at 0.92 µM in experiment [1], 0.85 µM in experiment [2] and 0.69 µM in experiment [3].
The like results for `COc1cc([C@@H]2c3cc4c(cc3[C@@H](n3cc(CNc5ccccc5)nn3)[C@H]3COC(=O)[C@H]23)OCO4)cc(OC)c1OC` were, in that order, 2.36 µM, 5.73 µM and 5.96 µM.
As for `COc1cccc2c1C(=O)c1c(O)c3c(c(O)c1C2=O)C[C@@](O)(C(=O)CO)C[C@@H]3O[C@H]1C[C@H](N)[C@H](O)[C@H](C)O1` [DOXORUBICIN HYDROCHLORIDE], the half-maximal inhibitory concentration (IC50) came out at 0.43 µM in experiment [1], 0.36 µM in experiment [2] and 19.2 µM in experiment [3].
In the same order, the values of `COc1cc([C@@H]2c3cc4c(cc3[C@@H](O[C@@H]3O[C@@H]5CO[C@@H](C)O[C@H]5[C@H](O)[C@H]3O)[C@H]3COC(=O)[C@H]23)OCO4)cc(OC)c1O` [ETOPOSIDE] are 6.27 µM, 2.11 µM and 152 µM.
The like results for `COc1cc([C@@H]2c3cc4c(cc3[C@H](O)[C@H]3COC(=O)[C@H]23)OCO4)cc(OC)c1OC` [PODOFILOX] were, in that order, 0.1 µM, 0.03 µM and 0.17 µM.
